The values below come from PubChem BioAssay.

The nature of test [1]: Her2 expression decrease, cell viability multiplex – SKBR3 breast tumor cells, AlphaScreen, ATP viability, primary screen (AID 461;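 active means Her2 level under about 52% in both replicate screens, with viability over 70% of control, limit read from the data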;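 on Her2 level: lower value means less Her2 protein in the cells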;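 on viability: percent of carrier control wells set as 100% viability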). Particulars: SKBR3 Her2 protein level, 18-24 h, measured here: SKBR3 viability, ATP luminescence, at 10 µM.
For test [2], the target named is Receptor tyrosine-protein kinase erbB-2 (Homo sapiens) (UniProt P04626). The test is described as above. Particulars: 18-24 h, at 10 µM, stronger effect = lower value.
Test [3] is described as follows: reduced viability of SK-BR-3 breast cancer cells – cell-based, 24 h, human, pilot screen (AID 572).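 Further: compound exposure lasted between 18 and 24 h rather than exactly 24 h; 100% = carrier-treated control wells.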 The note with it: SK-BR-3 viability, CellTiter-Glo luminescence, at 10 µM, stronger effect = lower value. In general terms: ATP-based viability assays read luminescence as a measure of living cells.
Test [4] is described as follows: HUVEC growth inhibition – cell-based, human, primary screen (AID 575;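 active means viability at or below 30% in both replicate assays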;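 further: 100% = median of untreated cell wells with 0.1% DMSO on each plate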). Particulars: HUVEC proliferation, CellTiter-Glo luminescence, 72 h; at 10 µM; stronger effect = lower value. The method in brief:
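Test system – primary HUVEC, no more than 12 passages · Dosing – one dose, 10 µM final, 0.1% DMSO · Times – 72 h treatment at 37 °C · Measured by – ATP-based CellTiter-Glo luminescent read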

Test [5] in a line: H69AR cell proliferation blockers – human, duplicate replicates, primary screen (AID 580;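 active means viability at or under a set limit in both replicates, limit being median viability minus 3 SD, cut at about 48% in these data, passing the limit was not always enough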;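 further: 100% = mean luminescence of untreated wells and 0% = no signal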). Particulars: H69AR lung tumor cells viability, ATP luminescence, 72 h; at 10 µM; stronger effect = lower value.
A short description of test [6]: MRP1 drug-resistance reversers in H69AR cells – cell-based, doxorubicin co-treatment, pilot screen (AID 601;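 active means viability loss from added drug above about 55%, and viability with drug at most 40%, in both replicates, limit read from the data, passing the limit was not always enough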). Particulars: CellTiter-Glo, 72 h, at 10 µM; for differential viability (reversal): stronger effect = higher value.
Test [7] in a line: yeast transport mutant growth inhibition pilot in 384-well plates, post-Golgi transport modulator project (AID 636; in the data active means inhibition above about 31%). Particulars: absorbance 615 nm, about 18 h, stronger effect = higher value.
Test [8] in a line: growth suppression of yeast trafficking mutant, preliminary HTS, modulators of trafficking downstream of Golgi apparatus project, 1536-format plate, OD 615 nm (AID 637; in the data active means inhibition above about 30%). The note with it: yeast transport mutant growth, absorbance 615 nm, 18 h; stronger effect = higher value.
[9] abbreviates: H69AR cells + 2 uM doxorubicin, measured here: viability with 2 uM doxorubicin, stronger effect = lower value.
Setting [10] is: H69AR cells, compound alone cytotoxicity.

“And” between values parts separate entries of the source, which are not always exact repeats. Identical values can stand only once. The source made the active and inactive calls.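 How the source made its calls, unless noted: active means viability at or below 10% of carrier control in both of two separate runs; inconclusive means viability at or below 10% in only one of the two runs; inactive means the rest.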

Sequence of Receptor tyrosine-protein kinase erbB-2 (Homo sapiens) (P04626 whole entry, looked up): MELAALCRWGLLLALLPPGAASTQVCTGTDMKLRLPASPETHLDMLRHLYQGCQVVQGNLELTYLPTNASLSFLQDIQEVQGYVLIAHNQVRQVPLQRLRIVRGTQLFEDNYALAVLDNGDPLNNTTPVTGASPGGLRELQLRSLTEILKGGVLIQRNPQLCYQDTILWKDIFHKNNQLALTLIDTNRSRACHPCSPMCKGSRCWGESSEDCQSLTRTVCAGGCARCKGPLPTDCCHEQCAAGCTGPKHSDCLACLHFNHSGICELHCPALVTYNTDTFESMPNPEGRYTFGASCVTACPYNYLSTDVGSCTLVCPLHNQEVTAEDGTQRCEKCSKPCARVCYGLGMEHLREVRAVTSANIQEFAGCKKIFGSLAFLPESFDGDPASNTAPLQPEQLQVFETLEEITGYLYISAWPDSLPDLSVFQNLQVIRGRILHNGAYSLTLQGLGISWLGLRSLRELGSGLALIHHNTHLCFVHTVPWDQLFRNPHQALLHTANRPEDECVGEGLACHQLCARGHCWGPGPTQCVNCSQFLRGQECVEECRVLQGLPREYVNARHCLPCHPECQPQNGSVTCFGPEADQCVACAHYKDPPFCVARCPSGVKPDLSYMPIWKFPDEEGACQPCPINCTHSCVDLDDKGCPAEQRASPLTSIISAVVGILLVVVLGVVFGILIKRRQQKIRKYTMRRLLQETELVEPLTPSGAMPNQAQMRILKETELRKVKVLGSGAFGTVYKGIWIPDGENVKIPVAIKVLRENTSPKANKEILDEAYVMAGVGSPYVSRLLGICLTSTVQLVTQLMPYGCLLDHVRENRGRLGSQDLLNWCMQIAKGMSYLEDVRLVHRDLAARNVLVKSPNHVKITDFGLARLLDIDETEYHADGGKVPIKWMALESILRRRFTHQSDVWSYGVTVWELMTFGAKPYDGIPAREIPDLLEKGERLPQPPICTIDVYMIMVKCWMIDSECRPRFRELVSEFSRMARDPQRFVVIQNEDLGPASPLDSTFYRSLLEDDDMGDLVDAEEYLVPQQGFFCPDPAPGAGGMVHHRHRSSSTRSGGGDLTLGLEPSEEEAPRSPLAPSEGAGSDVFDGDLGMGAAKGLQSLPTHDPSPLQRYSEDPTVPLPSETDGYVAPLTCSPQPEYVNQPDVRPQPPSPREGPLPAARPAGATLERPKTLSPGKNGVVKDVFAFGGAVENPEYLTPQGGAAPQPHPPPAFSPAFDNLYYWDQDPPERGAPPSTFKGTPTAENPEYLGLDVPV

One may read the viability as a read-out of living cells in per cent, often relative to untreated cells. In general, inhibition refers to the relative decrease from the control value, in per cent. Regarding `O=c1ccc(S(=O)(=O)N2CCC(Cc3ccccc3)CC2)c[nH]1`, the viability in test [1] was 86%; in test [3], 86% (inactive); in test [4], 111% (inactive); in test [5] it was 95.3% (inactive); in test [6] (setting [9]) it was 86.8%; in test [6] (setting [10]) it was 95.3%. Besides, in test [2], the Her2 level is 80.5% (inactive). In test [6] (H69AR cells + 2 uM doxorubicin), the differential viability (reversal) was 8.51% (inactive). Moreover, the inhibition was 0.13% (inactive) in test [7] and -4.33% (inactive) in test [8].

Take `COc1cc(C(=O)OCC(=O)N(C)Cc2ccccc2)cc(OC)c1OC`: the viability is 106% in test [1]; 106% (inactive) in test [3]; 103% (inactive) in test [4]; 94.8% (inactive) in test [5]; 97.4% in test [6] (setting [9]); 94.8% in test [6] (setting [10]). The Her2 level in test [2] was 96.5% (inactive). In addition, the differential viability (reversal) in test [6] (H69AR cells + 2 uM doxorubicin) is -2.6% (inactive). The inhibition was -5.34% (inactive) in test [7] and 0.79% (inactive) in test [8].

Regarding `CC(C)C(=O)Nc1cccc(NC(=O)c2cccnc2)c1`, the viability in test [1] was 102%; in test [3], 102% (inactive); in test [4] it was 107% (inactive); in test [5] it was 97.9% (inactive); in test [6] (setting [9]), 99.6%; in test [6] (setting [10]), 97.9%. Besides, the Her2 level in test [2] was 98.5% (inactive). Moreover, the differential viability (reversal) in test [6] (H69AR cells + 2 uM doxorubicin) is -1.67% (inactive). For the same compound, the inhibition is -2.63% (inactive) in test [7] and 4.1% (inactive) in test [8].

`COc1ccc2c(c1OC)C(=O)OC2C1c2c(cc3c(c2OC)OCO3)CCN1C` (stereo not given): the viability in test [1] is 89%; in test [3] it was 89% (inactive) and 83% (inactive); in test [4] it was 70.2% (inactive) and 90.3% (inactive); in test [5] it was 73.8% (inactive); in test [6] (setting [9]) it was 91.6% and 97%; in test [6] (setting [10]), 51.7% and 73.8%. Moreover, in test [2], the Her2 level was 90.5% (inactive). In test [6] (H69AR cells + 2 uM doxorubicin), the differential viability (reversal) was -40% (inactive) and -23.1% (inactive). For the same compound, the inhibition in test [7] is 1.95% (inactive) and -2.86% (inactive); in test [8], 4.92% (inactive) and 5.33% (inactive).

On to `CCOC(=O)c1[nH]c2ccccc2c1NC(=O)CCN1CCN(C(=O)OCC)CC1`, for which the viability in test [1] was 110%; in test [3], 110% (inactive); in test [4] it was 81.4% (inactive); in test [5], 96.8% (inactive); in test [6] (setting [9]), 77.7%; in test [6] (setting [10]) it was 96.8%. The Her2 level in test [2] was 89.5% (inactive). For the same compound, the differential viability (reversal) in test [6] (H69AR cells + 2 uM doxorubicin) was 19.1% (inactive). Further, the inhibition in test [7] was 1.84% (inactive); in test [8] it was -1.94% (inactive).

Turning to `O=C(O)CCCCCNc1nc(=S)[nH]c2ccccc12`, the viability in test [1] was 107%; in test [3], 107% (inactive); in test [4], 99.7% (inactive); in test [5], 89.3% (inactive); in test [6] (setting [9]) it was 79%; in test [6] (setting [10]) it was 89.3%. Besides, the Her2 level in test [2] is 99% (inactive). In test [6] (H69AR cells + 2 uM doxorubicin), the differential viability (reversal) was 10.3% (inactive). Also, the inhibition was -5.92% (inactive) in test [7] and -1.59% (inactive) in test [8].

As for `Nc1ccc(C(=O)O)c(O)c1`, the viability was 100% in test [1]; 100% (inactive) and 130% (inactive) in test [3]; 105% (inactive) and 87.5% (inactive) in test [4]; 78.2% (inactive) and 90.7% (inactive) in test [5]; 107% and 84.1% in test [6] (setting [9]); 78.2% and 90.7% in test [6] (setting [10]). Further, in test [2], the Her2 level is 113% (inactive). Moreover, in test [6] (H69AR cells + 2 uM doxorubicin), the differential viability (reversal) was -28.9% (inactive) and 6.59% (inactive). The inhibition was -1.82% (inactive) in test [7] and 15.8% (inactive) in test [8].

In the case of `Cc1ccc(C)c2[nH]c(=O)c(CN(CCN3CCCC3)C(=O)Nc3cccc(Cl)c3)cc12`, the viability in test [1] is 87%; in test [3], 87% (inactive); in test [4], 15.6% (active); in test [5], 26.6% (active); in test [6] (setting [9]), 32.8%; in test [6] (setting [10]) it was 26.6%. In addition, the Her2 level in test [2] is 84% (inactive). Also, in test [6] (H69AR cells + 2 uM doxorubicin), the differential viability (reversal) is -6.23% (inactive). Besides, the results for the inhibition in test [7] and in test [8] were -8.22% (inactive) and -0.32% (inactive), respectively.

Consider `CCN(CC)CCN1C(=O)C(=O)/C(=C(/O)c2c(C)[nH]c(C(=O)OC)c2C)C1c1ccco1` (stereo not given), for which the viability in test [1] is 88%; in test [3], 88% (inactive); in test [4], 107% (inactive); in test [5], 93.4% (inactive); in test [6] (setting [9]), 96.6%; in test [6] (setting [10]), 93.4%. The Her2 level in test [2] is 105% (inactive). In test [6] (H69AR cells + 2 uM doxorubicin), the differential viability (reversal) was -3.21% (inactive). Also, the inhibition in test [7] was -4.8% (inactive); in test [8], -0.16% (inactive).

Consider `Cc1ccc(-n2cnnn2)c2cccnc12`, for which the viability was 95.5% in test [1]; 95.5% (inactive) in test [3]; 72.1% (inactive) in test [4]; 101% (inactive) in test [5]; 93.5% in test [6] (setting [9]); 101% in test [6] (setting [10]). Also, the Her2 level in test [2] was 92% (inactive). In test [6] (H69AR cells + 2 uM doxorubicin), the differential viability (reversal) was 7.82% (inactive). The inhibition in test [7] was -5.53% (inactive); in test [8], 4.83% (inactive).

`CCOc1cccc(C(=O)N(Cc2ccc(F)cc2)C2CCS(=O)(=O)C2)c1` (stereo not given): the viability in test [1] was 97%; in test [3] it was 97% (inactive); in test [4], 100% (inactive); in test [5], 86.3% (inactive); in test [6] (setting [9]), 89.9%; in test [6] (setting [10]) it was 86.3%. In addition, in test [2], the Her2 level was 98% (inactive). In addition, the differential viability (reversal) in test [6] (H69AR cells + 2 uM doxorubicin) was -3.54% (inactive). Moreover, the inhibition in test [7] was -1.82% (inactive); in test [8] it was -2.33% (inactive).

Regarding `CCOc1cc(N2CCOCC2)c(OCC)cc1NC(=O)CSc1cccc[n+]1[O-]`, the viability in test [1] is 128%; in test [3], 128% (inactive); in test [4] it was 94% (inactive); in test [5], 86.8% (inactive); in test [6] (setting [9]) it was 84.8%; in test [6] (setting [10]), 86.8%. Further, the Her2 level in test [2] is 93% (inactive). The differential viability (reversal) in test [6] (H69AR cells + 2 uM doxorubicin) is 1.93% (inactive). Further, the inhibition in test [7] was -5.26% (inactive); in test [8], -4% (inactive).

As for `O=C(Nc1ccc2c(c1)OCO2)C(c1ccc(Cl)cc1)N1CCN(C(=O)c2ccco2)CC1` (stereo not given), the viability in test [1] was 71%; in test [3], 71% (inactive); in test [4] it was 103% (inactive); in test [5], 91.4% (inactive); in test [6] (setting [9]) it was 84.5%; in test [6] (setting [10]), 91.4%. Besides, the Her2 level in test [2] is 80.5% (inactive). Further, in test [6] (H69AR cells + 2 uM doxorubicin), the differential viability (reversal) was 6.85% (inactive). Moreover, the inhibition was -5.27% (inactive) in test [7] and 2.3% (inactive) in test [8].

`Cc1cc(C)n2nc(C(=O)NCc3ccco3)nc2n1`: the viability in test [1] was 101%; in test [3] it was 101% (inactive); in test [4], 91.4% (inactive); in test [5], 99% (inactive); in test [6] (setting [9]), 94.5%; in test [6] (setting [10]), 99%. For the same compound, the Her2 level in test [2] is 90% (inactive). Also, the differential viability (reversal) in test [6] (H69AR cells + 2 uM doxorubicin) was 4.53% (inactive). Further, the values for the inhibition in test [7] and in test [8] were -0.26% (inactive) and -5.32% (inactive), respectively.

As to `CC12CN3CC(C)(CN(C1)C3c1ccc(Br)cc1)C2` (stereo not given), the viability in test [1] was 99%; in test [3] it was 99% (inactive); in test [4] it was 99.2% (inactive); in test [5], 102% (inactive); in test [6] (setting [9]), 89.4%; in test [6] (setting [10]) it was 102%. Moreover, in test [2], the Her2 level is 97% (inactive). For the same compound, in test [6] (H69AR cells + 2 uM doxorubicin), the differential viability (reversal) was 12.9% (inactive). Besides, the inhibition is -2.63% (inactive) in test [7] and 2.46% (inactive) in test [8].
